Measured values reported in ChEMBL document CHEMBL4602702, “Red-Emitting Dibenzodiazepinone Derivatives as Fluorescent Dualsteric Probes for the Muscarinic Acetylcholine M2 Receptor” (J Med Chem, 2020).
Calls of active or inactive are those of the source. The rule behind the calls is not given here.

Columns and labels:
[1] = molecular target: T1, Muscarinic acetylcholine receptor M2 (Homo sapiens, UniProt P08172); test: (§1) Antagonist activity at human muscarinic M2 receptor expressed in HEK293 cells co-expressing HA-Galphaq/i5 assessed as inhibition of carbachol-induced IP1 accumulation at 37 degree C pre-incubated for 30 mins followed by carbachol addition and measured after 60 mins by HTRF assay; format: functional, cell-based
T1 sequence (P08172 whole entry): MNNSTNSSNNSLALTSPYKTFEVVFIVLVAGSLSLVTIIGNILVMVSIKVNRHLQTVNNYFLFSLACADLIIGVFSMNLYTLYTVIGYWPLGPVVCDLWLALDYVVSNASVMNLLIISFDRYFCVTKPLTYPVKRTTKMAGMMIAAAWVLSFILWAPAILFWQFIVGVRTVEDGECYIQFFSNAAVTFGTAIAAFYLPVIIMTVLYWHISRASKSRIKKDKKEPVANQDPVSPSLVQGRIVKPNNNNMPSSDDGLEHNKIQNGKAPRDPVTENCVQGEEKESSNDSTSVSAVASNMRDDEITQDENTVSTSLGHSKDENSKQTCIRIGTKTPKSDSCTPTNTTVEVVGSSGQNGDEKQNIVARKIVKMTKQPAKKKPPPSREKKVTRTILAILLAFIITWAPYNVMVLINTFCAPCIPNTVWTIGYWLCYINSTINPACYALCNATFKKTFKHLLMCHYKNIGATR

[2] = molecular target: T2, Muscarinic acetylcholine receptor M1 (Homo sapiens, UniProt P11229); test: Displacement of [3H]-NMS from human muscarinic M1 receptor stably expressed in CHO-K9 cells by radioligand competitive binding assay; format: cell-based
T2 sequence (P11229 whole entry): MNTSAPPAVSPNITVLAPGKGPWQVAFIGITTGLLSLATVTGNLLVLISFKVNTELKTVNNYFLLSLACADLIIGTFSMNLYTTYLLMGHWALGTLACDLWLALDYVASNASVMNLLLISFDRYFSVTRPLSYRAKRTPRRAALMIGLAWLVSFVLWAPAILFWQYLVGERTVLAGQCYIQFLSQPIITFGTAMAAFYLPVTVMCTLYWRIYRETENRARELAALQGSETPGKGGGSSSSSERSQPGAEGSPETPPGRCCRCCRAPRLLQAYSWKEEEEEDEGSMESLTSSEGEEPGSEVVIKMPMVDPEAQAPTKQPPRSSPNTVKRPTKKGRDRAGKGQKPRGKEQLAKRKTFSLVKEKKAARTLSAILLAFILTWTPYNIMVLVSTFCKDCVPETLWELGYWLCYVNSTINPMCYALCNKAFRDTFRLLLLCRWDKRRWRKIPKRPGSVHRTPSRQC
Outline: (§2)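 Equilibrium competition binding at live CHO-hMxR cells with [3H]NMS at M1 0.2, M2 0.2, M3 0.2, M4 0.1, M5 0.3 nM. […] Four-parameter logistic fit converted to pKi; at least three experiments in triplicate (some two).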

[3] = molecular target: T1, Muscarinic acetylcholine receptor M2; test: Displacement of [3H]-NMS from human muscarinic M2 receptor stably expressed in CHO-K9 cells by radioligand competitive binding assay; format: cell-based; outline: as §2
[4] = molecular target: Muscarinic acetylcholine receptor M3 (Homo sapiens, UniProt P20309); test: Displacement of [3H]-NMS from human muscarinic M3 receptor stably expressed in CHO-K9 cells by radioligand competitive binding assay; format: cell-based; outline: as §2
[5] = molecular target: T3, Muscarinic acetylcholine receptor M4 (Homo sapiens, UniProt P08173); test: Displacement of [3H]-NMS from human muscarinic M4 receptor stably expressed in CHO-K9 cells by radioligand competitive binding assay; format: cell-based; outline: as §2
T3 sequence (P08173 whole entry): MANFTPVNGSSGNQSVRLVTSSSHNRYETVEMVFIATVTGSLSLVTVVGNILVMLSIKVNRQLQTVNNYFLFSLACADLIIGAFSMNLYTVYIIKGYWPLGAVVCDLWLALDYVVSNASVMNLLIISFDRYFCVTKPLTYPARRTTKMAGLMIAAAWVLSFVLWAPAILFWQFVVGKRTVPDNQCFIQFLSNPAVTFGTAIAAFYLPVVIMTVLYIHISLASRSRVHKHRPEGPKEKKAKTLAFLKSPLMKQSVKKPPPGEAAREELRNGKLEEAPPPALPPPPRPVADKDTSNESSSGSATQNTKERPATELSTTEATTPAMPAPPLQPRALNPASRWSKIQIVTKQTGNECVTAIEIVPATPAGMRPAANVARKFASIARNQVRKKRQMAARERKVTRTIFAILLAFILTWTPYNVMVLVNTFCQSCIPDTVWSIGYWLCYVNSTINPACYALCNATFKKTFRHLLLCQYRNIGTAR

[6] = molecular target: T4, Muscarinic acetylcholine receptor M5 (Homo sapiens, UniProt P08912); test: Displacement of [3H]-NMS from human muscarinic M5 receptor stably expressed in CHO-K9 cells by radioligand competitive binding assay; format: cell-based; outline: as §2
T4 sequence (P08912 whole entry): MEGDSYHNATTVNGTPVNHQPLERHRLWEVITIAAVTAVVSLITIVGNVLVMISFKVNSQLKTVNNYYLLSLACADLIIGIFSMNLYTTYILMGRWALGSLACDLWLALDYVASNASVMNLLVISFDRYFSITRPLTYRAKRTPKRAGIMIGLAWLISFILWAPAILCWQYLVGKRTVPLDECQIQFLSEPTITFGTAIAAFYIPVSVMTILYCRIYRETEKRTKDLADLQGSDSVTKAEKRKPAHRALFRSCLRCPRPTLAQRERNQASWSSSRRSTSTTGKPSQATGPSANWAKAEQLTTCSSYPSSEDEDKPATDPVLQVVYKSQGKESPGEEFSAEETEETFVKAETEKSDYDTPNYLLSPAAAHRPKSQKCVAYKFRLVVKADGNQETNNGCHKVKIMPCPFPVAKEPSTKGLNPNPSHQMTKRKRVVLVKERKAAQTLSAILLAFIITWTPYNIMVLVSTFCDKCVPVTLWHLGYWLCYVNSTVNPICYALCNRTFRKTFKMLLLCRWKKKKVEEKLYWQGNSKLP

[7] = molecular target: T1, Muscarinic acetylcholine receptor M2; test: as §1, with “22” for “37”, “180” for “30”, “further incubated at 37 degree C for 90” for “measured after 60”; format: functional, cell-based
Outline: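 HEK-hM2-Gαqi5-HA cells (transient transfection) preincubated with antagonist at 22 °C for 180 min, then carbachol 0.3 μM (≈EC80) added and incubation continued at 37 °C for 90 min. Readout is inhibition of IP1 accumulation as pIC50, mean ± SEM of n independent experiments, each in duplicate.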

[8] = molecular target: T3, Muscarinic acetylcholine receptor M4; test: as §1, with “M4” for “M2”, “22” for “37”, “180” for “30”, “further incubated at 37 degree C for 90” for “measured after 60”; format: functional, cell-based
[9] = molecular target: T5, Muscarinic acetylcholine receptor M2 (Homo sapiens) (UniProt P08172); test: Agonist activity at human muscarinic M2 receptor expressed in HEK293 cells co-expressing HA-Galphaq/i5 assessed as induction of Galphaq/i5-mediated IP1 accumulation by HTRF assay; format: functional, cell-based
T5 sequence (whole entry): T1 sequence (P08172 whole entry)
Outline: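 HEK-293 cells transiently co-transfected with hM2R and hybrid Gαqi5-HA, run in agonist mode at 37 °C; IP1 accumulation measured. Carbachol control from 14 independent experiments in duplicate; test ligands from three or four independent experiments in duplicate.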

[10] = molecular target: T1, Muscarinic acetylcholine receptor M2; test: Binding affinity to human muscarinic M2 receptor expressed in […] cells incubated in dark at 22 degree C for 2 hrs by FACSCalibur flow cytometric saturation binding study; format: cell-based
[11] = molecular target: T1, Muscarinic acetylcholine receptor M2; test: Binding affinity to human muscarinic M2 receptor expressed in CHO-K9 cells incubated in dark measured after 60 mins by Hoechst H33342 dye based confocal plate reader assay; format: cell-based
Outline: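 Live CHO-hMxR cells (M1 or M2) incubated with fluorescent ligand at 22 °C in the dark for 1 h, washed, then imaged at once by high-content confocal plate reader.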

[12] = molecular target: T5, Muscarinic acetylcholine receptor M2 (Homo sapiens); test: Binding affinity to human muscarinic M2 receptor expressed in […] cells assessed as unspecific binding at Kd incubated in dark at 22 degree C for 2 hrs in presence of atropine by FACSCalibur flow cytometric saturation binding study relative to control; format: cell-based
[13] = Chemical stability of compound in PBS buffer assessed as retention time at pH 7.4 and 22 degree C measured up to 48 hrs by RP-HPLC analysis; format: physicochemical; details: pH 7.4, 48 h
Outline: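 Fluorescent ligand stability checked in PBS pH 7.4 over 48 h by RP-HPLC on a C18 column with an aqueous TFA/acetonitrile gradient, oven at 25 °C, detection at 220 nm.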

Chain of Muscarinic acetylcholine receptor M3 (P20309 whole entry): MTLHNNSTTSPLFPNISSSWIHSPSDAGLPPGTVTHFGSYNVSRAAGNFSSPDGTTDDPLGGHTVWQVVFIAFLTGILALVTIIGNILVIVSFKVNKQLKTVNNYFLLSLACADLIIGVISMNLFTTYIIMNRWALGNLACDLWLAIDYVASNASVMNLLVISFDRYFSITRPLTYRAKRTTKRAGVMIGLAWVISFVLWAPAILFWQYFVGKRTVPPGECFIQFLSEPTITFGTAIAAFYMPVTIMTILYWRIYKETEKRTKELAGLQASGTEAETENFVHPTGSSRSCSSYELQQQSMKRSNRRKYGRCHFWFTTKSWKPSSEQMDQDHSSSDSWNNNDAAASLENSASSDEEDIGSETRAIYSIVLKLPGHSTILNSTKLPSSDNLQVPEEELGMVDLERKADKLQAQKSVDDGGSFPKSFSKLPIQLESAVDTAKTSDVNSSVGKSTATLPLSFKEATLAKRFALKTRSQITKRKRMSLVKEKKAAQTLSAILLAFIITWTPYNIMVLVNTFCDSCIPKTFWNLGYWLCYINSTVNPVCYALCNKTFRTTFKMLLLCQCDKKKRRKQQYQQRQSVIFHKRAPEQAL

| Ki [2] [nM] | Ki [3] [nM] | Ki [4] [nM] | Ki [5] [nM] | Ki [6] [nM] | SMILES | other results |
| --- | --- | --- | --- | --- | --- | --- |
| 10 | 1.35 | 67.6 | 3.98 | 141 | CC1(C)C(/C=C/C=C/C=C2/N(CCCCCC(=O)NCCN3CCN(CCCCC4CCN(CC(=O)N5c6ccccc6NC(=O)c6ccccc65)CC4)CC3)c3ccccc3C2(C)C)=[N+](CCCCS(=O)(=O)[O-])c2ccccc21 | IC50 [1]: 49 nM; IC50 [7]: 60.3 nM; IC50 [8]: 91.2 nM; Activity [9]: inactive; Kd ([10]; read-out: Kd): 2 nM; Kd ([10]; read-out: pKd (converted)): 2.57 nM; Kd ([11]; read-out: Kd): 10.8 nM; Kd ([11]; read-out: pKd (converted)): 8.71 nM; Activity [12]: 10% |
| – | 1.41 | – | – | – | CC1(C)C(/C=C/C=C/C=C2/N(CCCCCC(=O)NCc3cc(C(=O)NCCNC(=O)CCc4cn(CCCCC5CCN(CC(=O)N6c7ccccc7NC(=O)c7ccccc76)CC5)cn4)cc(C(=O)NCCNC(=O)CCc4cn(CCCCC5CCN(CC(=O)N6c7ccccc7NC(=O)c7ccccc76)CC5)cn4)c3)c3ccccc3C2(C)C)=[N+](CCCCS(=O)(=O)[O-])c2ccccc21 | – |
| 15.1 | 4.47 | 85.1 | 18.6 | 69.2 | C[N+]1=C(/C=C/C=C/C=C2/N(CCCCCC(=O)NCCN3CCN(CCCCC4CCN(CC(=O)N5c6ccccc6NC(=O)c6ccccc65)CC4)CC3)c3ccccc3C2(C)C)C(C)(C)c2ccccc21 | – |
| – | 0.589 | – | – | – | NCCNC(=O)CCc1cn(CCCCC2CCN(CC(=O)N3c4ccccc4NC(=O)c4ccccc43)CC2)cn1 | – |
| – | 10.7 | – | – | – | NCCCCC1CCN(CC(=O)N2c3ccccc3NC(=O)c3ccccc32)CC1 | – |
| 2.29 | 0.257 | 21.9 | 2.57 | 30.9 | CC1(C)C(/C=C/C=C/C=C2/N(CCCCCC(=O)NCc3cc(C(=O)NCCN4CCC(N5CCC(n6c(=O)[nH]c7ccccc76)CC5)CC4)cc(C(=O)NCCN4CCN(CCCCC5CCN(CC(=O)N6c7ccccc7NC(=O)c7ccccc76)CC5)CC4)c3)c3ccc(S(=O)(=O)[O-])cc3C2(C)C)=[N+](CCCCS(=O)(=O)O)c2ccccc21.O=C(O)C(F)(F)F.O=C(O)C(F)(F)F.O=C(O)C(F)(F)F.O=C(O)C(F)(F)F | Kd ([10]; read-out: Kd): 0.65 nM; Activity [12]: 10%; Retention_time [13]: 18 min |
| – | 0.269 | – | – | – | NCc1cc(C(=O)NCCNC(=O)CCc2cn(CCCCC3CCN(CC(=O)N4c5ccccc5NC(=O)c5ccccc54)CC3)cn2)cc(C(=O)NCCNC(=O)CCc2cn(CCCCC3CCN(CC(=O)N4c5ccccc5NC(=O)c5ccccc54)CC3)cn2)c1 | – |
